Hits are enriched below; roughly 3.5% of the tested compounds scored in any of these assays.
RGS4 block: human RGS4 inhibition; P49798; HEK293 M3R/RGS4 inducible, Fluo-4 calcium flux; active compounds read high; triggered by carbachol at its EC20; B-score at 10 µM; 0.45% of 310,000 active;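 active = B-score, a plate-corrected calcium signal, over three deviations above library mean, with baseline fluorescence within five deviations of library mean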;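 note: RGS4 expression induced by doxycycline in cells with stable M3 receptor; B-score is computed from the integrated fluorescence ratio over baseline after carbachol; higher B-score means a larger calcium signal and so more RGS4 inhibition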
Target sequence (P49798 whole entry, looked up): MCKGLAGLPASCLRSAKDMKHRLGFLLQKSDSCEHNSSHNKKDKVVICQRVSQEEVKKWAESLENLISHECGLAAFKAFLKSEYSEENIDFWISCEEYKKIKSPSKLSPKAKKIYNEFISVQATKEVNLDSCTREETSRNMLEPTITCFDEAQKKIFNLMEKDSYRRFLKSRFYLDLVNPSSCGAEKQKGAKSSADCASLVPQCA
MrgX1 agonist: agonists of human MrgX1 receptor. Q96LB2. 0.44% of 310,000 active. B-score at 10 µM. MrgX1-HEK293 cells, Fluo-4 calcium fluorescence, agonist mode; active compounds read high;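 active = calcium response B-score plate-corrected fluorescence ratio at least 3 library SD, with starting fluorescence B-score inside 5 SD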
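Material: HEK293 cells stably expressing human MrgX1 receptor | Quantity: 15,000 cells per well | Times: Cells plated overnight, dye loaded 0.5 h 37 °C, 0.5 h room temperature | Measured by: Kinetic Fluo-4 NW fluorescence of intracellular calcium | Control set: Positive and negative controls per plate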
RGS4 act: potentiators or activators of RGS4; HEK293 M3R/inducible RGS4, carbachol calcium flux Fluo4; active compounds read low; B-score at 10 µM; 0.92% of 310,000 active; AID 463111;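 active = B-score of the integrated calcium signal more than 4 SD below the library mean, with starting fluorescence not abnormally high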;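 note: negative B-score means reduced calcium response which marks RGS4 activation or potentiation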
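test system = M3R-expressing HEK293 line, RGS4 induced by doxycycline | probe or stimulus = carbachol at ECmax as muscarinic agonist stimulus | timing = dye loading 30 min 37 °C, buffer rest 30 min RT | signal = calcium dye Fluo4 fluorescence | evaluation = B score from integrated fluorescence ratio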
MrgX1 antagonist: blocks BAM8-22 activation of human MrgX1 receptor; MRGX1-HEK293 calcium flux, Fluo-4, BAM8-22 antagonism; active compounds read low; B-score at 10 µM; 1.3% of 310,000 active;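 active = calcium-response B-score plate-corrected more than 3 library SD below zero, starting fluorescence within 5 deviations, no agonist response on first addition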;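 note: peak minus trough fluorescence over baseline after final BAM8-22 challenge near maximal dose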
MrgX1 PAM: human MrgX1 positive allosteric modulation, primary screen | 0.63% of 310,000 active | B-score at 10 µM | Q96LB2 | MrgX1-HEK293, Fluo-4 calcium flux, FDSS; active compounds read high;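 active = plate-corrected calcium response at least 3 library SD above typical, normal starting fluorescence, not activating the receptor alone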;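 note: compound read alongside a low EC10 to EC30 dose of BAM8-22 agonist; peak minus trough fluorescence over baseline measured at the second addition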
The depositor's hits bear a star; i = inactive; . = no result given.

SMILES	RGS4 block	MrgX1 agonist	RGS4 act	MrgX1 antagonist	MrgX1 PAM
O=C(NCCCn1ccnc1)C1c2ccccc2Oc2ccccc21	i	i	-7.4*	i	i
C(#Cc1ccccc1)C[N+]1(CC#Cc2ccccc2)CCCCC1	i	i	-8.6*	i	i
O=C1/C(=C/c2ccc([N+](=O)[O-])cc2)CCc2ccccc21	i	i	i	i	i
CC(C)N1C(=O)S/C(=C/c2ccc(Sc3nc4ccccc4[nH]3)o2)C1=O	i	i	i	-7*	i
CC(C)n1c(O)c(N=NC(=O)Cn2ccc(C(F)(F)F)n2)c2ccccc21	i	i	i	i	i
COc1ccc(C(=O)/C=C/c2ccc(OCc3ccccc3)cc2)cc1CSCC(=O)O	i	i	i	i	i
Cc1cccc(NC(=S)NC(=O)/C=C/c2ccco2)c1	i	i	i	i	9.1*
Cc1cc(/C=C2\NC(=O)N(Cc3ccc(Cl)cc3)C2=O)c(C)n1C	.	i	.	i	i
Cc1ccsc1/C=C/c1ccc2ccccc2n1	i	i	i	i	i
CCOC(=O)c1cc(-c2ccco2)nn1-c1ccc(C)cc1	i	i	i	i	i
COc1ccc2c(c1OC)C(=O)N1C2SC(C)(C)[C@H]1C(=O)NC1CC1 (stereo not given in full)	i	i	i	i	i
C[n+]1ccc(/C=C/c2c[nH]c3ccc(F)cc23)cc1	i	i	-7.8*	i	i
O=c1c2c([N+](=O)[O-])cc([N+](=O)[O-])cc2sn1Cc1ccccc1	i	37*	i	i	i
CC(C)c1ccc(NC(=O)CCc2ccccc2)cc1	i	i	i	i	i
FC(F)Sc1ccc(NC(=S)NCC2CCCCC2)cc1	i	i	i	-5.1*	i
CN1CC=C2C(C#N)=C(N)C(C#N)(C#N)C(Cc3ccccc3)C2C1 (stereo not given)	i	36*	i	i	i
COc1cc(/C=C2/C(=N)N3C=CSC3=NC2=O)ccc1OCCOc1ccc(NC(C)=O)cc1	i	i	i	i	14*
Cc1ccc(C)c(NC(=S)NC(NC(=O)Cc2cccc3ccccc23)C(Cl)(Cl)Cl)c1 (stereo not given)	i	i	i	-9.1*	i
CN(C)CC/C=C1\c2cc(F)ccc2CSc2ccccc21	i	i	-8.8*	i	i
O=C(COc1ccc(Cl)cc1)NNC(=S)NCc1ccccc1	i	i	i	i	i
CN(CC(O)Cn1cnc2c1c(=O)n(C)c(=O)n2C)c1ccccc1 (stereo not given)	i	i	i	i	i
CC(=O)C1=C(C)OC(N)=C(C#N)C1c1cc([N+](=O)[O-])ccc1Cl (stereo not given)	i	i	i	i	i
CCN(CCn1cccn1)C(=O)CC1C(=O)NCCN1CCc1ccccc1 (stereo not given)	i	i	i	i	i
Cc1ccc(-n2nc3c(c2NC(=O)CC(C)C)CS(=O)(=O)C3)cc1	i	i	i	i	i
CCOc1cc(C(=O)NCc2ccccc2)ccc1OCC(=O)N1CCOCC1	i	i	i	i	i
SMILES	RGS4 block	MrgX1 agonist	RGS4 act	MrgX1 antagonist	MrgX1 PAM
CCCCCC(=O)Nc1cccc(C2=NOC3(C2)C[C@@H](C(N)=O)N(C(=O)c2cc([N+](=O)[O-])cc([N+](=O)[O-])c2)C3)c1 (stereo not given in full)	i	i	i	-6.1*	i
CCOc1cccc(/C=N/NC(=O)c2cc(C3CC3)[nH]n2)c1O	i	i	i	i	i
O=c1oc2ccccc2cc1-c1nc2c(s1)CCc1ccccc1-2	i	i	i	-6.8*	i
CN1C(=O)CC(N2CCC(C(N)=O)CC2)C1=O (stereo not given)	i	i	i	i	i
COc1ccc(-c2noc(CCC(=O)N3CCN(c4cc(C)ccc4C)CC3)n2)cc1	i	i	-7*	i	i
Cc1cc(C)c(S(=O)(=O)/N=C2/C=C(Sc3ncn[nH]3)C(=O)c3ccccc32)cc1C	.	i	.	i	6.8*
CC1Cc2ccccc2N1C(=O)C1CC(=O)N(c2ccccc2)C1 (stereo not given)	i	i	i	i	i
CNC[C@H](CC1CCCCC1)NC[C@H](Cc1ccccc1)NCCC12CC3CC(CC(C3)C1)C2	i	i	-8.9*	-9.5*	7.7*
